The source of these data is PMC3822732 (Journal of Cellular and Molecular Medicine, 2009).

pKd: −log10 of the molar value. Like-named read-outs stand apart in the source and are kept apart here.

Data set [1] has as its system RBE4 cells. As to the kind of experiment: [125I]-Angiopep-2 uptake assay in brain endothelial cells. In kind it is cell-based, rat. The following applies: [125I]-Angiopep-2 100 nM; poly-L-lysine 350 μg/ml, protamine 40 μg/ml. In short, it runs like this:
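RBE4 brain endothelial cells were grown on collagen I in α-MEM/Ham's F-12 (1:1) with 10% heat-inactivated FCS, G418 and bFGF, seeded at 5 × 10⁴ cells/well and fed 3 days. Subconfluent cells in Ringer/HEPES pH 7.4 took up the tracer for 2 min at 37°C with a polycation, ± unlabelled peptide. Cells were lysed in 0.3 M NaOH and gamma counted, with unlabelled-cell background subtracted, in quadruplicate.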

Data set [2] addresses LRP-1. The following applies: read-out: Affinity for LRP-1; in other cell types; cited from earlier work.
Data set [3] deals with LRP-1 (Homo sapiens) (UniProt Q07954). The following applies: cited from earlier work.
Sequence of LRP-1 (Homo sapiens) (Q07954 20-4544): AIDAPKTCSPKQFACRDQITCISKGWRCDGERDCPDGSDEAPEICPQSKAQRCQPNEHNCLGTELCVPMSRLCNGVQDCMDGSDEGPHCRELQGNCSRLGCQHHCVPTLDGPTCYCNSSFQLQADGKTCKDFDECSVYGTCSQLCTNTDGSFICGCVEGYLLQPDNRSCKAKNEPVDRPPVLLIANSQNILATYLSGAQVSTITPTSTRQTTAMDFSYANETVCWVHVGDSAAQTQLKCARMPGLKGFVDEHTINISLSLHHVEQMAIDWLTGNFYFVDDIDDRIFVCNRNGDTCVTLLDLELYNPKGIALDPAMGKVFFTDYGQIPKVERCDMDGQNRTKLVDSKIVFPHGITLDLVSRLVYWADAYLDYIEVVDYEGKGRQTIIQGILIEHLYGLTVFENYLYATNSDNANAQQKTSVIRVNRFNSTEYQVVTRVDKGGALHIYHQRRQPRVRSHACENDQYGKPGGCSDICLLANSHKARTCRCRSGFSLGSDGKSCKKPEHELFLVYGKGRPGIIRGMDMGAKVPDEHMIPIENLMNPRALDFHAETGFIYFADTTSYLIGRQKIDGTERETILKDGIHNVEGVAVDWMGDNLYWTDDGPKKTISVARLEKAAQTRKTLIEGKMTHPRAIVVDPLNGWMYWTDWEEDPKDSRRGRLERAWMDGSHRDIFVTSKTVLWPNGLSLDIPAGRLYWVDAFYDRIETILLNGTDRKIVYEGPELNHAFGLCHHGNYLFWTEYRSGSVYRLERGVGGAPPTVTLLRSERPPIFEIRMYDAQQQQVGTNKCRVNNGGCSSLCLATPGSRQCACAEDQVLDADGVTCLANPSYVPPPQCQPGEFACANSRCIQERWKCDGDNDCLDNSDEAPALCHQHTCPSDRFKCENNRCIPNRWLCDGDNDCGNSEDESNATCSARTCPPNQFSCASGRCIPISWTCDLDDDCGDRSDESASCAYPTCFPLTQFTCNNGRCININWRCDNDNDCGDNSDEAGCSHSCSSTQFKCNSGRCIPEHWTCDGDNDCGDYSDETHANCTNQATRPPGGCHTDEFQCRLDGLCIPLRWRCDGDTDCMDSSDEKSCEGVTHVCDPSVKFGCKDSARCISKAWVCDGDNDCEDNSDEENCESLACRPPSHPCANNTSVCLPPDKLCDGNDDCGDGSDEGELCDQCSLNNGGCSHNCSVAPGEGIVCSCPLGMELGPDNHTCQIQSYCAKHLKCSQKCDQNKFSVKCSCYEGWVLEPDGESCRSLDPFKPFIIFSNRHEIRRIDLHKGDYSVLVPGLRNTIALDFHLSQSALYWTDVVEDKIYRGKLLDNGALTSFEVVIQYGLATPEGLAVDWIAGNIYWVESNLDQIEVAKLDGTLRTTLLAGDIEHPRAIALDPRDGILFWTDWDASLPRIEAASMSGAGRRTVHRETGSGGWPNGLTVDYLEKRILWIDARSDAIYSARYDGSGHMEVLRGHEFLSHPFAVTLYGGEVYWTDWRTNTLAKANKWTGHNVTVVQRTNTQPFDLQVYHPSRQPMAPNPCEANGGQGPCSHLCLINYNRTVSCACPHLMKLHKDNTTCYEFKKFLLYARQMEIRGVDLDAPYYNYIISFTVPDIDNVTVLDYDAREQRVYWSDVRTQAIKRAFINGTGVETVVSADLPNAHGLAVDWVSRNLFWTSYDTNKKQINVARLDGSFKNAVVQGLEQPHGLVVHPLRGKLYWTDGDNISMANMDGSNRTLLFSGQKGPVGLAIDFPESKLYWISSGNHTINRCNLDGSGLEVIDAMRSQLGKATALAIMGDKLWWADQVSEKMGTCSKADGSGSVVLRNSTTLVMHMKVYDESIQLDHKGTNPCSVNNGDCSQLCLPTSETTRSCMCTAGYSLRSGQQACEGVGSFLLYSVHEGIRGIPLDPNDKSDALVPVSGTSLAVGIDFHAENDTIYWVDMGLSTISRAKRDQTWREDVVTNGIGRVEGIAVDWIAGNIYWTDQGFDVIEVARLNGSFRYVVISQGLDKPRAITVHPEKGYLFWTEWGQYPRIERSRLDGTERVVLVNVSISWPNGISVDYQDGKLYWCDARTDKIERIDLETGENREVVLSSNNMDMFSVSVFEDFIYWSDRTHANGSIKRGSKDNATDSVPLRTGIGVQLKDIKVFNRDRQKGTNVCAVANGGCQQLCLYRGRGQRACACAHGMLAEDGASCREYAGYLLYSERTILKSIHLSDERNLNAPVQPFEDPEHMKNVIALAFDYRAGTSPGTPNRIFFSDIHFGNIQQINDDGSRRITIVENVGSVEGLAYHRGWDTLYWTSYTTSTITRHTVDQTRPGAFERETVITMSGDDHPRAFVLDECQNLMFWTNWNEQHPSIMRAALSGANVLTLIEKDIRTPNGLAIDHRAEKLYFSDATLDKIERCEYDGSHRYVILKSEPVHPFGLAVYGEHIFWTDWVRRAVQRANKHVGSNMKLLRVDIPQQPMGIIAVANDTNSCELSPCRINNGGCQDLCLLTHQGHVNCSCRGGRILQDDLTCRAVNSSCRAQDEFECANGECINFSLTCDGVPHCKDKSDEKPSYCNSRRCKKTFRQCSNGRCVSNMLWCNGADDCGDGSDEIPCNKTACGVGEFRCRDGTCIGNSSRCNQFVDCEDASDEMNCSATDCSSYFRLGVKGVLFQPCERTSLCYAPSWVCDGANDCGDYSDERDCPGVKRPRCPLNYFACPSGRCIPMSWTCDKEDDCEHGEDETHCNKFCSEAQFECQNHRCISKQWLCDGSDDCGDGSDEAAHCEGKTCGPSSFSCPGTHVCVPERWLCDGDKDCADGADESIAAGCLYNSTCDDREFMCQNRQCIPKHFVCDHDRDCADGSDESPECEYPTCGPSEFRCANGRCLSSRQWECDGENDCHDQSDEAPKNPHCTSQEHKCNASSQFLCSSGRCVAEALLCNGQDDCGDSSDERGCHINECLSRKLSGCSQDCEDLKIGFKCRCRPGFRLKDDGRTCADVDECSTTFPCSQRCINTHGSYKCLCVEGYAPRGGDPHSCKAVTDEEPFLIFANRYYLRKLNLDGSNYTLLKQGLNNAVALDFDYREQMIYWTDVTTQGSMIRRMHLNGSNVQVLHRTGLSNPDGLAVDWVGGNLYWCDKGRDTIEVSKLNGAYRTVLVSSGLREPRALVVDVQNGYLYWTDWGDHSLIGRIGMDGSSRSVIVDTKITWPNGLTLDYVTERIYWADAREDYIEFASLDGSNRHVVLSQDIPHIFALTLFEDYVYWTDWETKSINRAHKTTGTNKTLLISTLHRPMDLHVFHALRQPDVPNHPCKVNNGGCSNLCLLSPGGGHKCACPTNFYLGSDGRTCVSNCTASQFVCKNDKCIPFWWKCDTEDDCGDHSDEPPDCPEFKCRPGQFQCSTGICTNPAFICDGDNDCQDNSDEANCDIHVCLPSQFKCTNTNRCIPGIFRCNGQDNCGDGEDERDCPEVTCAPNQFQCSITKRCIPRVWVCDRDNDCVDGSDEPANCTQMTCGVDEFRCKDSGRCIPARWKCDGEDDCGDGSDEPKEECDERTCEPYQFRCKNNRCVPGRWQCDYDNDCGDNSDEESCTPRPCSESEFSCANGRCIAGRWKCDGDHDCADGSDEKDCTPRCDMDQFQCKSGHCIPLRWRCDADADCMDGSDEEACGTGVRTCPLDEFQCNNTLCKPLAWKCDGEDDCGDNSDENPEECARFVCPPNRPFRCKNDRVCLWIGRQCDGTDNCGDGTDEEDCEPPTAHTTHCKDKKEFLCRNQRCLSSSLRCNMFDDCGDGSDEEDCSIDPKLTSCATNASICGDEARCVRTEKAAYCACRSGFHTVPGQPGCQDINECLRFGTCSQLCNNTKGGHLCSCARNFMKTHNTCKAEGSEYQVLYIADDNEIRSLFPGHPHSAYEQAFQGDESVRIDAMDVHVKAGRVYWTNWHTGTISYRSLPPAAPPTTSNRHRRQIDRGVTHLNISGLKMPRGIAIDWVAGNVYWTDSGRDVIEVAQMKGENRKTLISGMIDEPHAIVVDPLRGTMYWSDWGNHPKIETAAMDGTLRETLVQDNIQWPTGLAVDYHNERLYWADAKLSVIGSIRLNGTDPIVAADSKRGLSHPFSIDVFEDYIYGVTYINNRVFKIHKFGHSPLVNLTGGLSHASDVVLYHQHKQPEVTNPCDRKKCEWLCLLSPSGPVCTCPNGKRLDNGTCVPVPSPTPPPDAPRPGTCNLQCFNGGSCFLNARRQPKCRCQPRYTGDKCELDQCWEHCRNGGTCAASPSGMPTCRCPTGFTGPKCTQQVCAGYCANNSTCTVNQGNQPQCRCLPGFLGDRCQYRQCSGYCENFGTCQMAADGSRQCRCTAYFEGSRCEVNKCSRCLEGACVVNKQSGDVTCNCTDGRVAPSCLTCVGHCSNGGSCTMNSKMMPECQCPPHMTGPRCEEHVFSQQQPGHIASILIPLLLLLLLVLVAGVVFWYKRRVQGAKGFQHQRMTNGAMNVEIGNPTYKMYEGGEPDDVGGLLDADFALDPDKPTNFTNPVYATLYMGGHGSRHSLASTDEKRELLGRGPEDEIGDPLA
The conditions of data set [4]: cited from earlier work.
Data set [5] relates to bovine brain capillary endothelial cell monolayers. Particulars: cited from earlier work.
Data set [6] is described as follows: Immunohistochemical detection of Angiopep-2 in brain with anti-Angiopep-2 pAb. The following applies: mice, 20 mg/kg tail vein, 60 min uptake, cold saline perfusion.
The conditions of data set [7]: in situ brain perfusion; cited from earlier work.
Data set [8] deals with endothelial cells. Put plainly: Endothelial cells exposed to Angiopep-2. In kind it is cell-based. Particulars: data not shown.
For data set [9] the following is noted: after in situ perfusion; cited from earlier work.
Data set [10] deals with LRP-1 (Homo sapiens) (UniProt Q07954). Particulars: cited from earlier work. This is another data set of the same source.

Sequence of receptor-associated protein (RAP) (P30533 35-357): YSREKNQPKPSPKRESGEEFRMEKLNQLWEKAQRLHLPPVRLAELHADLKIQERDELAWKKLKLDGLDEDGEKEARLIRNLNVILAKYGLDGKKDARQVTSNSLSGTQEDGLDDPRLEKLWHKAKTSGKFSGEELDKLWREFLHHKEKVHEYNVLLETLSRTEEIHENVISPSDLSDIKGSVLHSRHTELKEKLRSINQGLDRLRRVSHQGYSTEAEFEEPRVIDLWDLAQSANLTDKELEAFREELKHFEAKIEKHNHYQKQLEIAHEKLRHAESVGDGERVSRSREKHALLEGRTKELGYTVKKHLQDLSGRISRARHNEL

As to protamine, the “Inhibition of [125I]-Angiopep-2 uptake into RBE4 cells” value (shortened to “Inhibition”) in data set [1] stood at 79%.

Regarding “RAP: receptor-associated protein, an LRP ligand”, the pKd in data set [2] is approximately 8.70.

Regarding α2-macroglobulin: LRP-1 ligand, the pKd in data set [2] is approximately 8.70.

As for “receptor-associated protein (RAP) (from UniProt P30533)”, the pKd in data set [3] was 8.70. On to poly-L-glutamine, for which, in [1], the “Inhibition” value was “unaffected”. Regarding Cy5.5, the “Passage of free dye across the BBB” value in [4] is “does not cross the BBB”. On to TFFYGGSRGRRNNFRTEEY [Angiopep-7], for which, in data set [5], the “In vitro BBB transcytosis” value is “did not exhibit in vitro transcytosis”. For the substance TFFYGGSRGKRNNFKTEEY [Angiopep-2], the “Immunohistochemical detection in brain after IV bolus injection” value in data set [6] is reported as “present in the brain parenchyma”. Also, in [5], the “In vitro BBB transcytosis” value was “high BBB transcytosis in vitro”. Further, in data set [7], the “Permeability of the BBB to inulin in the presence of Angiopep-2” value is on record as “unaffected”. For the same substance, the “Effect of exposure to Angiopep-2 on endothelial cells” value in data set [8] is listed as “unaffected”. Moreover, the “Apparent distribution volume in brain parenchyma vs transferrin” value in data set [9] is “greater apparent distribution volume in brain parenchyma than transferrin”. For the substance α2-macroglobulin (from UniProt P01023), the pKd in [10] is 8.70.

With poly-L-lysine, the “Inhibition” value in data set [1] is recorded as 69%.
